Measured values as given in PubChem BioAssay AID686992 (Broad Institute, 2013).
Hit rate of the full screen: of about 260,000 compounds, about 960 (0.37%) were called active.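 Rule for the calls: active = mean E-selectin-positive cell signal at least 10% of the positive control, reached in at least 60% of replicates, without over 20% cell loss; inconclusive = no rule given, readout overlaps actives, possibly toxicity-flagged; inactive = the rest, including those meeting only one limit.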 What follows is part of a selection rich in actives, with near analogues and random picks from the rest.

Each compound was assayed against E-selectin (Homo sapiens) (UniProt P16581) (assay: E-selectin induction in HUVECs, primary screen, imaging, HUVEC, immunofluorescence imaging, single point (AID 686992;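 note: signal is the percent of cells scored E-selectin positive by PE staining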)). Conditions: at 7.58 µM, stronger effect = higher value, normalized: neutral wells 0, TNF-alpha wells 100.
E-selectin (Homo sapiens), sequence (P16581 whole entry, looked up): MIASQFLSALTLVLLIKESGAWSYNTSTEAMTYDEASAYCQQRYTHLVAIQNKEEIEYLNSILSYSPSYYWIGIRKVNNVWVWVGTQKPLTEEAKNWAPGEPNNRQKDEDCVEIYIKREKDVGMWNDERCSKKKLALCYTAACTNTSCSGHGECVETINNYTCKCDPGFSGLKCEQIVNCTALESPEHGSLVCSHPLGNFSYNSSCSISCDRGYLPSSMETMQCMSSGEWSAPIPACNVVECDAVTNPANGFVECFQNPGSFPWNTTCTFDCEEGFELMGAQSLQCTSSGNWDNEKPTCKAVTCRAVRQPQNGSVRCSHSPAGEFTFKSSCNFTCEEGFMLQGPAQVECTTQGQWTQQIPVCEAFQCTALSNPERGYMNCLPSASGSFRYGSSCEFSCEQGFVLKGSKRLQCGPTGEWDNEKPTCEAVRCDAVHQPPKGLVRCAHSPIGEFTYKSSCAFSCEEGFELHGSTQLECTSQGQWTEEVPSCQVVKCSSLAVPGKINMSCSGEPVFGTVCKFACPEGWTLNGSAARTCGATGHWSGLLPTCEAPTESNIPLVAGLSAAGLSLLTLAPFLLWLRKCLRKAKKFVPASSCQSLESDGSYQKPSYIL
How it was run: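 System: HUVEC, human umbilical vein endothelial cells; quantity: 3,000 cells/well; buffer or medium: EGM-2 medium, gelatin-coated wells; dosing: single-point compound dose; detection: immunofluorescence imaging; evaluation: % PE-positive cells; benchmarks: TNF-alpha, DMSO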

Row | SMILES | activation
1 | O=C(NC1CCCC1)[C@@H]1[C@@H](CO)[C@@H]2Cn3c(ccc(-c4ccc(F)cc4)c3=O)[C@H]1N2Cc1cocn1 | 0.192% (inactive)
2 | CC(Sc1ccc(S(=O)(=O)N2CCN(C)CC2)cn1)C(=O)NC1CCCC(C)C1C (stereo not drawn) | -0.0545% (inactive)
3 | Cc1c(C(=O)Nc2cccc(-c3nnc4n3CCCCC4)c2)oc2ccccc12 | -1.41% (inactive)
4 | COc1ccc(C2=NN(C(=O)c3ccccc3C(=O)O)C(c3ccccc3O)C2)cc1 (stereo not drawn) | 55.5% (active)
5 | COc1ccc(Sc2ccc(NC(=O)c3cccc(Cl)c3)cc2C#N)cc1 | 2.08% (inactive)
6 | COc1ccc(N2CCN(C(=O)CNC(=O)c3ccc(Br)o3)CC2)cc1 | -0.05% (inactive)
7 | C[C@H]1CN([C@@H](C)CO)C(=O)Cc2cc(NC(=O)Cn3cnnn3)ccc2O[C@H]1CN(C)Cc1ccc(C(=O)O)cc1 | -4.49% (inactive)
8 | CCOC(=O)C1=C(C(=O)OCC)C2N(Cc3ccc(C#N)cc3)c3ccccc3[C@@]23C[C@@H](C(=O)OC)N(S(=O)(=O)c2ccc(F)cc2)C3=N1 (stereo partly drawn) | -0.148% (inactive)
9 | O=C(O)C1CCC(CNS(=O)(=O)c2ccc(Br)cc2)CC1 (stereo not drawn) | -0.071% (inactive)
10 | O=C(NCCN1CCOCC1)c1ccc2c(c1)N(Cc1cccc(Cl)c1)C(=O)c1ccccc1S2(=O)=O | 0.148% (inactive)
11 | Cc1ccc(CC2(C)C(=O)Nc3ccc(OC(F)(F)F)cc32)cc1 (stereo not drawn) | -0.201% (inactive)
12 | Cc1ccc(Nc2nnc(SC(C)C(=O)NC3CC3)s2)cc1 (stereo not drawn) | -0.687% (inactive)
13 | COc1ccc(NC(=O)N(C)C[C@@H]2Oc3c(NS(=O)(=O)c4cn(C)cn4)cccc3C(=O)N([C@H](C)CO)C[C@@H]2C)cc1 | -11.1% (inactive)
14 | COC(=O)C1=C(C)N(Cc2ccc(C(F)(F)F)cc2)C(=NCc2ccc(C(F)(F)F)cc2)NC1c1cccc(Cl)c1 (stereo not drawn) | -0.458% (inactive)
15 | C[C@H]1CN([C@@H](C)CO)C(=O)c2cccc(NC(=O)c3cnccn3)c2O[C@H]1CN(C)C(=O)Nc1ccccc1 | 0.886% (inactive)
16 | COc1ccc(S(=O)(=O)N2C[C@H](O)COC[C@@H]3O[C@H](CC(=O)NCCN4CCCCC4)CC[C@H]32)cc1 | 0.128% (inactive)
17 | CC[C@@H](C)[C@H](NC(=O)CCc1c(C)c2cc3c4c(oc3c(C)c2oc1=O)CCCC4)C(=O)O | -0.004% (inactive)
18 | C[C@H](CO)N1C[C@H](C)[C@@H](CN(C)C(=O)NC2CCCCC2)Oc2c(NC(=O)Nc3ccc(F)cc3)cccc2C1=O | 42.3% (active)
19 | COc1ccc(-c2ccccc2[C@H]2[C@@H](C#N)N(C(=O)C3CCC3)[C@@H]2CO)cc1 | -0.0965% (inactive)
20 | COC(=O)C[C@@H]1CC[C@@H]2[C@@H](COc3ccc(NC(=O)C4CCOCC4)cc3C(=O)N2C)O1 | 0.061% (inactive)
21 | COc1cc(OC)cc(-c2cc3ccc(F)cc3cn2)c1 | 0.221% (inactive)

Row | SMILES | activation
22 | C[C@H]1CN([C@@H](C)CO)C(=O)c2cccc(NS(=O)(=O)c3cn(C)cn3)c2O[C@@H]1CN(C)C(=O)Nc1ccc(F)cc1 | 46.9% (active)
23 | O=S(=O)(NCCCN1CCOCC1)c1ccc(F)c(Cl)c1 | 82.5% (active)
24 | COc1ccc(CCN2C(=O)N(c3ccc(OC)cc3)C(=O)C2CC(=O)Nc2ccc(OC)cc2)cc1 (stereo not drawn) | 4.19% (inactive)
25 | C[C@H](CO)N1C[C@H](C)[C@@H](CN(C)C(=O)Nc2cccc3ccccc23)Oc2c(NS(=O)(=O)c3ccccc3)cccc2C1=O | -0.43% (inactive)
26 | Cc1ccc(S(=O)(=O)N2CCN(C(=O)Cc3sc(C)nc3-c3ccc(F)cc3)CC2)c(C)c1 | 62.2% (active)
27 | COc1ccc2c3c(n(C)c2c1)[C@@H](CO)N(C(=O)c1cnccn1)CC31CCN(C(C)=O)CC1 | -0.0775% (inactive)
28 | COc1ccccc1-c1ccc([C@H]2[C@H](CO)N(C(=O)C3CC3)C23CN(C(C)=O)C3)cc1 | -0.188% (inactive)
29 | COc1ccc(S(=O)(=O)N(C)C[C@H]2Oc3ccc(NC(=O)Nc4c(C)noc4C)cc3CC(=O)N([C@@H](C)CO)C[C@H]2C)cc1 | -4.24% (inactive)
30 | O=C(COC(=O)CCc1c[nH]c2ccccc12)Nc1cccc(Cl)c1 | 5.9% (inactive)
31 | COc1ccc(CN(C)C[C@H]2Oc3c(NC(=O)c4cnccn4)cccc3C(=O)N([C@H](C)CO)C[C@@H]2C)cc1 | 39% (active)
32 | COC(=O)[C@@H]1[C@@H](CO)[C@@H]2Cn3c(ccc(-c4ccc(OC)cc4)c3=O)[C@@H]2N1C | 0.459% (inactive)
33 | Cc1cc(N2CCN(C(=O)OC(C)(C)C)C[C@H]2C)ccc1N1CCN(Cc2ccccc2)[C@H](C)C1 | 0.115% (inactive)
34 | COC(=O)C1=CN(c2c(C)cc(C)cc2C)C(N)=C(C#N)C1c1cccc(F)c1 (stereo not drawn) | -0.0735% (inactive)
35 | COc1cccc(-c2cc3nc(NCCOc4ccccc4Cl)n(C)c(=O)c3s2)c1 | -0.11% (inactive)
36 | C[C@H](CO)N1C[C@H](C)[C@@H](CN(C)Cc2ccc(C(F)(F)F)cc2)OCc2ccccc2-c2c(n(C)c3ccccc23)C1=O | -0.577% (inactive)
37 | Cc1ccc(C(=O)N2CCCc3ccccc32)c(Cl)c1 | -0.261% (inactive)
38 | O=C(c1ccco1)N1CCN(C(=S)Nc2cc(F)cc(F)c2)CC1 | -1.13% (inactive)
39 | COc1ccc2c(c1)c(=Cc1ccc(N(C)C)cc1)c1cc(-c3ccccc3)[n+](C)n12 | 197% (active)
40 | O=Cc1cn(-c2ccccc2)nc1-c1ccccn1 | 31.7% (active)
41 | COc1ccc2c3c(n(C)c2c1)[C@@H](CO)N(Cc1ccccc1OC)CC31CN(CC2CCOCC2)C1 | -0.609% (inactive)
42 | COc1ccc(C2=NN(C(=O)c3cccnc3)C(c3ccccc3)C2)cc1 (stereo not drawn) | -2.28% (inactive)

Row | SMILES | activation
43 | CNS(=O)(=O)c1ccc(NC(=O)C2CC(=O)N(c3ccc(Cl)cc3)C2)cc1 (stereo not drawn) | 35.7% (active)
44 | CCCC(=O)Nc1ccc2c(c1)C(=O)N(C)[C@@H]1CC[C@H](CC(=O)Nc3cn(C)nc3C)O[C@H]1CO2 | -0.018% (inactive)
45 | C[C@@H]1CN([C@@H](C)CO)C(=O)Cc2cc(NC(=O)C3CC3)ccc2O[C@@H]1CN(C)S(C)(=O)=O | -0.338% (inactive)
46 | O=C(CCCn1c(=O)c2sccc2n(CC(=O)NCC2CCCO2)c1=O)NCc1ccco1 (stereo not drawn) | 8.64% (inactive)
47 | N#C[C@@H]1[C@@H](c2ccccc2)[C@H](CO)N1C(=O)c1cc(Cl)cc(Cl)c1 | 0.0965% (inactive)
48 | C[C@H]1CN([C@@H](C)CO)C(=O)Cc2cc(NC(=O)Cc3cn(C)c4ccccc34)ccc2O[C@@H]1CN(C)Cc1ccccc1 | 0.509% (inactive)
49 | Cc1cc2ccccc2n1CCNC(=O)COc1ccc2ccccc2c1 | 51.8% (active)
50 | COC(=O)C[C@H]1CC[C@H]2[C@H](COc3ccc(NC(=O)C4CC4)cc3C(=O)N2C)O1 | -0.049% (inactive)
51 | COc1ccc(NC(=O)C(c2ccncc2)n2c(=O)c(-c3cc4ccccc4[nH]3)nc3ccccc32)cc1 (stereo not drawn) | 0.124% (inactive)
52 | C[C@@H](CN1C2=NC[C@@H](Cc3ccccc3)N2C[C@H]1Cc1ccc(O)cc1)NC(=O)CCC1CCCCC1 | -4.54% (inactive)
53 | CN1C(=O)c2cc(NC(=O)C3CCCC3)ccc2OC[C@H]2O[C@H](CC(=O)NCc3ccccc3F)CC[C@H]21 | 0.0215% (inactive)
54 | O=C1[C@@H](c2ccccc2)[C@@H](c2ccccc2)N1c1ccccc1 | -0.064% (inactive)
55 | C=CCC[C@H](CCCCC)OC(=O)/C=C/[C@H](O)[C@@H](O)C[C@@H](O)CC=C | -5.32% (inactive)
56 | C[C@@H]1CN([C@H](C)CO)C(=O)c2cccc(NS(C)(=O)=O)c2O[C@@H]1CN(C)C(=O)Nc1cccc2ccccc12 | 91.3% (active)
57 | COC(=O)c1ccc2nc(-c3ccc(Cl)cc3)c(Cc3cccc(F)c3)n2c1 | -0.152% (inactive)
58 | CO[C@H]1CN(C)C(=O)c2ccc(NC(=O)CC(F)(F)F)cc2OC[C@H](C)N(C(=O)C2CC2)C[C@H]1C | -0.112% (inactive)
59 | Cc1ccc(C)c(NC(=O)CN(C)C(=O)COc2ccc3ccccc3c2)c1 | -0.121% (inactive)
60 | COC(=O)C[C@@H]1CC[C@@H]2[C@H](COc3ccc(NC(=O)c4cccc(F)c4)cc3C(=O)N2C)O1 | 0.16% (inactive)
61 | C[C@@H]1CCCCO[C@@H](CN(C)C(=O)CCCN(C)C)[C@H](C)CN([C@@H](C)CO)C(=O)c2cc(NC(=O)Nc3ccccc3)ccc2O1 | -0.0275% (inactive)
62 | Cn1cnc(S(=O)(=O)N2C[C@@H](O)COC[C@H]3O[C@@H](CC(=O)NCc4ccc(F)cc4)CC[C@@H]32)c1 | -0.0625% (inactive)
63 | CCOC(=O)[C@H]1Nc2ccc(Cl)cc2[C@@H]2[C@H]1C1CC(c3ccccc31)N2C(=O)OCc1ccccc1 (stereo partly drawn) | -3.61% (inactive)
